A selection: hits, their analogues and other compounds. The true share with any hit is near 3.5%.
MrgX1 antag: human MrgX1 receptor antagonism, primary screen | Q96LB2 | MRGX1-HEK293 calcium flux, Fluo-4, BAM8-22 antagonism; active compounds read low | actives 1.3% (n = 310,000) | AID 588676 | B-score at 10 µM;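 active = calcium-response B-score plate-corrected more than 3 library SD below zero, starting fluorescence within 5 deviations, no agonist response on first addition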;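 note: peak minus trough fluorescence over baseline after final BAM8-22 challenge near maximal dose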
Target sequence (Q96LB2 whole entry, looked up): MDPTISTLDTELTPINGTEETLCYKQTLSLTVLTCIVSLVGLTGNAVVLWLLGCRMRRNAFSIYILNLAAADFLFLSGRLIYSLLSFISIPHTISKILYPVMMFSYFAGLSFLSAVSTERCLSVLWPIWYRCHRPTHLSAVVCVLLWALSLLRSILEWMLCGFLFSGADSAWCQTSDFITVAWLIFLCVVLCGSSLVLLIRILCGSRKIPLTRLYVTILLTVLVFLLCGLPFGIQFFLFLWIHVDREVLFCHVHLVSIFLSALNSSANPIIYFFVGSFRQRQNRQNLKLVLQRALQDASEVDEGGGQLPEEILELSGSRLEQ
MrgX1 allo act: allosterically activates human MrgX1 receptor signaling; Q96LB2; MrgX1-HEK293, Fluo-4 calcium flux, FDSS; active compounds read high; B-score at 10 µM; actives 0.63% (n = 310,000); AID 588675;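 active = plate-corrected calcium response at least 3 library SD above typical, normal starting fluorescence, not activating the receptor alone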;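 note: compound read alongside a low EC10 to EC30 dose of BAM8-22 agonist; peak minus trough fluorescence over baseline measured at the second addition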
RGS4 inh: inhibitors of human RGS4 | P49798 | B-score at 10 µM | HEK293 M3R/RGS4 inducible, Fluo-4 calcium flux; active compounds read high; triggered by carbachol at its EC20 | actives 0.45% (n = 310,000);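 active = B-score, a plate-corrected calcium signal, over three deviations above library mean, with baseline fluorescence within five deviations of library mean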;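 note: RGS4 expression induced by doxycycline in cells with stable M3 receptor; B-score is computed from the integrated fluorescence ratio over baseline after carbachol; higher B-score means a larger calcium signal and so more RGS4 inhibition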
Target sequence (P49798 whole entry, looked up): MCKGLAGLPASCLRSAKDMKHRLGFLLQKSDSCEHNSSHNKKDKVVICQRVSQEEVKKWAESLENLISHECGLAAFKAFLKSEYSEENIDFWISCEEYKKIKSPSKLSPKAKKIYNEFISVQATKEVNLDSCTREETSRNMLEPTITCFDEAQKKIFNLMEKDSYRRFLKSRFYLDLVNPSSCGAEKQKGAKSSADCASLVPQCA
MrgX1 ag: activates human MrgX1 receptor signaling. actives 0.44% (n = 310,000). AID 588627. Q96LB2. B-score at 10 µM. MrgX1-HEK293 cells, Fluo-4 calcium fluorescence, agonist mode; active compounds read high;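 active = calcium response B-score plate-corrected fluorescence ratio at least 3 library SD, with starting fluorescence B-score inside 5 SD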
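Material: HEK293 cells stably expressing human MrgX1 receptor | Quantity: 15,000 cells per well | Times: Cells plated overnight, dye loaded 0.5 h 37 °C, 0.5 h room temperature | Measured by: Kinetic Fluo-4 NW fluorescence of intracellular calcium | Control set: Positive and negative controls per plate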
RGS4 pot: potentiators or activators of RGS4; HEK293 M3R/inducible RGS4, carbachol calcium flux Fluo4; active compounds read low; B-score at 10 µM; actives 0.92% (n = 310,000); AID 463111;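 active = B-score of the integrated calcium signal more than 4 SD below the library mean, with starting fluorescence not abnormally high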;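 note: negative B-score means reduced calcium response which marks RGS4 activation or potentiation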
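Also added: carbachol at ECmax as muscarinic agonist stimulus; Assay system: HEK293 cells with stable M3R and inducible RGS4; Timing: overnight RGS4 induction, 30 min dye load 37 °C, 20 min compound RT; Measured by: Fluo4-AM (2 µM) calcium-flux fluorescence, kinetic read.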
* marks the source's active call; other numbers are inactive results; i = inactive.

SMILES	MrgX1 antag	MrgX1 allo act	RGS4 inh	MrgX1 ag	RGS4 pot
O=C(C1CCC1)N1CCN(c2ccnc3cc(Cl)ccc23)CC1	i	i	i	i	i
Cc1cc(C)c[n+](CC(=O)c2c(C)cc(C)c([N+](=O)[O-])c2C)c1	i	i	i	i	i
Cc1cc(Nc2ccc(F)cc2)nc(N)n1	i	i	i	i	i
Cc1ccsc1/C=C/c1ccc2ccccc2n1	i	i	i	i	i
N#CC1=C(N)SC(N)=C(C#N)C1CCc1ccccc1	-5.14*	i	i	i	i
O=C(O)c1ccc(N/N=C/C=C/c2ccc([N+](=O)[O-])o2)cc1	-4.55*	i	i	i	i
CCC[C@H](CN[C@@H](CNC)[C@H](C)CC)NCCc1cc(C(F)(F)F)cc(C(F)(F)F)c1	i	i	i	i	i
CCC(=O)Nc1cccc(C2=NOC3(C2)C[C@@H](C(N)=O)N(C(=O)COc2ccc(Cl)cc2)C3)c1 (stereo partly specified)	i	8.88*	i	i	i
Cn1c(=O)c(NCCO)c2c3c(cccc31)C(=O)c1ccccc1-2	i	i	i	i	-11.6*
CC(C)c1ccc(NC2CCCN(C(=O)C3=NN(C)C(=O)CC3)C2)cc1 (stereo unspecified)	i	i	i	i	i
CCc1cccc2c(C(=O)COC(=O)c3nn(C)c(=O)c4ccccc34)c[nH]c12	i	i	i	i	-7.33*
CC(C)c1ccc(/C=C/C(=O)NC(=S)Nc2ccc(CN3CCOCC3)cc2)cc1	i	i	i	i	-8.79*
CCOC(=O)c1nc(C)nc(Sc2n[nH]c(-c3ccccc3)n2)c1C	i	i	i	i	i
CC(C)(C)c1nc(NC(=O)Nc2ccccc2)sc1Br	i	i	i	i	i
COC(=O)c1ccc(CNC(=O)/C=C/c2cc([N+](=O)[O-])ccc2OC(F)F)cc1	i	i	i	i	i
CCN1/C(=C/C=C/C=C/C=C/c2sc3ccccc3[n+]2CC)Sc2ccccc21	-5.07*	i	i	i	i
COc1ccccc1/C=C/C=N/n1c(-c2n[nH]c3c2CCC3)n[nH]c1=S	i	i	i	i	i
COc1cccc(N2CCN(c3ncnc4c3cnn4-c3ccc(C)cc3C)CC2)c1	i	i	i	i	-6.97*
CN(C(=O)CCc1nnc(CCCCc2ccccc2)o1)C1CC(C)(C)NC(C)(C)C1	-5.76*	i	i	i	i
COCCN(C(=O)Cc1cccs1)C(C(=O)NCc1ccc(OC)cc1)c1ccc(C(C)C)cc1 (stereo unspecified)	i	i	i	i	-6.99*
O=C(c1cc(=O)[nH]c2ccccc12)N(Cc1nnc(-c2ccccc2Cl)o1)C1CC1	i	i	i	i	i
O=C(NCCCc1ccccc1)c1ccc(CS(=O)Cc2ccc(Cl)cc2)o1 (stereo unspecified)	i	i	i	i	i
CC(Cc1cccs1)NC(=O)Nc1ccc(F)cc1 (stereo unspecified)	i	i	i	i	i
Cc1nn(-c2ccccc2)c(Cl)c1CN(C(=O)CCl)c1cccc2ccccc12	i	10.5*	i	i	i
CCOC(=O)c1ccc(NC(=O)c2cn(-c3ccccc3)nc2-c2ccncc2)cc1	i	i	i	i	i
SMILES	MrgX1 antag	MrgX1 allo act	RGS4 inh	MrgX1 ag	RGS4 pot
COc1ccc(-c2noc3c2-c2nc(-c4ccccc4)sc2CC3)cc1	i	i	i	i	i
C[C@H](NCc1c[nH]c2ccccc12)c1ccccc1	i	i	i	i	i
CCc1cc(C(=O)COc2ccccc2F)c(O)cc1O	i	i	i	i	i
Cc1sc(NC(=O)c2ccco2)nc1-c1ccc2c(c1)CC(C)N2C(=O)C1CC1 (stereo unspecified)	i	i	i	i	-7.07*
CCC(=O)Nc1cccc(C(=O)/C=C/c2ccc(F)cc2)c1	i	i	i	29.5*	i
CCCCNC(=O)CSc1nc2ccsc2c(=O)n1CCCC(=O)NCCc1ccc(S(N)(=O)=O)cc1	i	i	i	i	i
CCCCn1c(NC(=O)c2ccccc2Cl)c(C#N)c2nc3ccccc3nc21	i	i	i	26.5*	i
Cc1cc(N/N=C/c2cccc(Cl)c2)nc(NCc2ccccc2)n1	i	i	i	i	-7.67*
Cc1ccc(NC(=O)CCC(=O)NNC(=O)COc2ccc([N+](=O)[O-])cc2)c(C)c1	i	i	i	i	i
CCOC(=O)c1c(-c2cccc([N+](=O)[O-])c2)csc1NC(=O)C1CC1	i	i	i	i	-7.7*
O=C(CSCc1cccc(Br)c1)N/N=C/c1ccc2c(c1)OCO2	-5.38*	i	i	i	i
c1cc2c(cc1CN1CCN(C3CCCCCC3)CC1)OCO2	i	i	i	i	-7.56*
CCC(C)c1ccccc1NC(=O)COC(=O)C1=COCCO1 (stereo unspecified)	i	i	i	i	i
COc1cc(N2CCCC2)c(OC)cc1/C=C(/C#N)c1ccc(F)cc1	-4.93*	i	i	i	i
CCOC(=O)c1cnc(Nc2nc3ccccc3o2)nc1CSc1ncccn1	-5.63*	i	i	i	i
COc1ccc(CCC(=O)Nc2ccccc2C(F)(F)F)cc1	i	i	i	i	i
O=C(O)CC/C(=N\Nc1ccc([N+](=O)[O-])cc1)c1ccccc1	-5.89*	i	i	i	i
Cc1c(CCC(=O)N[C@@H](CC(C)C)C(=O)O)c(=O)oc2cc3oc4c(c3cc12)CCCC4	i	14.5*	i	i	i
CCN1CCc2nc3sc(C(=O)N4CCc5ccccc5C4)c(N)c3cc2C1	i	i	i	i	i
O=C(On1c(-c2ccccc2)nc2ccccc2c1=O)c1ccco1	i	i	i	i	-8.11*
CC1(C)Cc2ccccc2-c2nc(NCCO)n(-c3ccccc3)c(=O)c21	i	i	i	i	i
COc1ccccc1C1=NNC(=Nc2cccc(S(=O)(=O)N(C)C)c2)SC1	-4.98*	i	i	i	i
COc1ccc(S(=O)(=O)N(C)CC(=O)NCCC2=CCCCC2)cc1OC	-5.91*	i	i	i	i
CCN(C(=O)C(C)OC(=O)C1C(C(=O)OC)=C(C)NC(C)=C1C(=O)OC)c1ccccc1 (stereo unspecified)	i	i	i	i	i
C/C(=C/CCC(C)[C@H]1CC[C@@]2(C)C3=C(CC[C@]12C)[C@@]1(C)CCC(=O)C(C)(C)[C@@H]1CC3)C(=O)O (stereo partly specified)	i	i	i	i	-11.5*
O=C(CCS(=O)(=O)c1ccccc1)Nc1cccc2c1C(=O)NC2=O	i	i	i	i	i
